The record followed here is ChEMBL document CHEMBL3612036, “Design, Synthesis, and Cardioprotective Effects of N-Mercapto-Based Hydrogen Sulfide Donors” (J Med Chem, 2015).

Data set [1] can be described thus: […] peak time for H2S release in pH 7.4 PBS buffer containing 10% THF incubated for 2 hrs at room temperature in presence of cysteine by methylene blue based UV-Vis spectrometry. The data set is classed as physicochemical. Conditions: pH 7.4, 2 h. Put shortly: (§1)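 Donor (30 mM THF stock; 0.1 mM final) was added to PBS (pH 7.4, 50 mM)/THF 9:1 containing the stated thiol, at room temperature for 2 h. 1.0 mL aliquots were taken periodically into methylene blue cocktail (zinc acetate, N,N-dimethyl-p-phenylenediamine in HCl, FeCl3 in HCl) and reacted 15 min. Absorbance was read at 670 nm and H2S quantified against a Na2S calibration curve; peak concentration and peak time were recorded.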

Data set [2] can be described thus: […] peak time for H2S release in pH 7.4 PBS buffer containing 10% THF incubated for 2 hrs at room temperature in presence of 1 mM GSH by methylene blue based UV-Vis spectrometry. The data set is classed as physicochemical. Conditions: pH 7.4, 2 h. The method in brief:
as §1

The nature of data set [3]: GSH-induced H2S release assessed as peak H2S level in pH 7.4 PBS buffer containing 10% THF incubated for 2 hrs at room temperature in presence of cysteine by methylene blue based UV-Vis spectrometry. The data set is classed as physicochemical. The conditions noted are these: pH 7.4, 2 h. The method in brief: as §1
Data set [4] can be described thus: GSH-induced H2S release assessed as peak H2S level in pH 7.4 PBS buffer containing 10% THF incubated for 2 hrs at room temperature in presence of 1 mM GSH by methylene blue based UV-Vis spectrometry. The data set is classed as physicochemical. The conditions noted are these: pH 7.4, 2 h. Put shortly:
as §1

Data set [5] deals with H9c2. Briefly: Cytoprotective activity against H2O2-induced cell damage in rat H9c2 cells at 160 uM incubated for 1 hr before H2O2 challenge for 5 hrs by CCK8 assay. The data set is classed as functional, cell-based. The method in brief:
(§2)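 H9c2 cells (high-glucose DMEM, 10% FBS, 37 °C, 5% CO2) were preincubated 1 h with test agent, washed with PBS, then exposed to H2O2 (400 μM) for 5 h. Viability was read by CCK-8 (1:10 dilution, 3 h at 37 °C, absorbance 450 nm). The mean OD of 4 wells was expressed as % of control. Experiments were done in triplicate.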

For data set [6], the system named is H9c2. Briefly: Cytoprotective activity against H2O2-induced cell damage in rat H9c2 cells at 480 uM incubated for 1 hr before H2O2 challenge for 5 hrs by CCK8 assay. The class given is functional, cell-based. Put shortly: as §2
In data set [7] the test system is H9c2. As to the kind of experiment: Cytotoxicity against rat H9c2 cells assessed as reduction in cell viability at <40 uM incubated for 1 hr by CCK8 assay. The data set is classed as cell-based. Conditions: h9c2, 1 h. The method in brief:
(§3)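 H9c2 cells (high-glucose DMEM, 10% FBS, 37 °C, 5% CO2) were exposed 1 h to donor over 20–160 μM, either alone or with 480 μM cysteine, then washed twice with PBS. Viability was measured by CCK-8 (1:10 dilution, 3 h at 37 °C, absorbance 450 nm). The mean OD of 4 wells was expressed as % of control, in triplicate.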

The subject of data set [8] is H9c2. Briefly: Cytotoxicity against rat H9c2 cells assessed as reduction in cell viability at >80 uM incubated for 1 hr by CCK8 assay. The data set is classed as cell-based. The conditions noted are these: h9c2, 1 h. Put shortly:
as §3

The test system of data set [9] is H9c2. Briefly: Cytotoxicity against rat H9c2 cells assessed as reduction in cell viability at 160 uM in presence of 480 uM cysteine incubated for 1 hr by CCK8 assay. The conditions noted are these: h9c2, 1 h. The data set is classed as cell-based. Put shortly:
as §3

The test system of data set [10] is H9c2. As to the kind of experiment: Cytoprotective activity against H2O2-induced cell damage in rat H9c2 cells at 160 uM pre-incubated for 1 hr before H2O2 challenge for 5 hrs in presence of 480 uM cysteine by LDH release assay. The class given is functional, cell-based. Put shortly:
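H9c2 cells at about 70% confluence were preconditioned 1 h with donor plus cysteine (480 μM), then treated with H2O2 (400 μM) for 5 h. Extracellular LDH was measured in supernatant; intracellular LDH in lysate made with 2% Triton X-100 in DMEM. Kit reaction ran 10 min at room temperature, read at 490/600 nm. % release = extracellular/(extracellular+intracellular). Run 4 times.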

Data set [11] concerns H9c2. Briefly: Cytoprotective activity against H2O2-induced cell damage in rat H9c2 cells assessed as reduction in mitochondrial membrane potential loss at 160 uM pre-incubated for 1 hr before H2O2 challenge for 5 hrs in presence of 480 uM cysteine by Rh123 dye based fluorescent microscopy. The class given is functional. The method in brief: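 H9c2 cells were grown in high-glucose DMEM with 10% FBS at 37 °C, 5% CO2. They were pretreated 1 h with donor plus cysteine (480 μM), then given H2O2 (400 μM) for 5 h. Rh123 (10 mg/L) was added for 15 min at 37 °C. Fluorescence microscopy gave mean Rh123 intensity from four random fields.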

SMILES strings stand for the structures. Calls of active or inactive are those of the source. The rule behind the calls is not given here.

Take `CN(C)c1ccc(C(=O)SNC(=O)c2ccccc2)cc1`: the values for the Time in data set [1] and in data set [2] were 65 min and 80 min, respectively. For the same molecule, the results for the Activity in data set [3] and in data set [4] were 19.5 µM and 7.6 µM, respectively.
On the same counts, the results for `O=C(NSC(=O)c1ccccc1)Nc1ccccc1` are 95 min, 110 min, 21.5 µM and 29.9 µM.
The like results for `O=C(NSC(=O)c1ccccc1)Nc1ccc(Cl)cc1` were, in that order, 110 min, 120 min, 10.7 µM and 20.9 µM.
With `COc1ccc(C(=O)SNC(=O)Nc2ccccc2)cc1`, the Time in data set [1] was 105 min; in data set [2], 120 min. Besides, the Activity was 14.1 µM in data set [3] and 26.4 µM in data set [4].
The like results for `O=C(NSC(=O)c1ccccc1)c1ccc(F)cc1` were, in that order, 55 min, 65 min, 38.5 µM and 43.3 µM.
For the molecule `CCC(=O)NSC(=O)c1ccccc1`, the Time in data set [1] amounted to 55 min; in data set [2], 60 min. In addition, the results for the Activity in data set [3] and in [4] were 44.1 µM and 54.1 µM, respectively.
The like results for `CC(=O)Oc1ccccc1C(=O)NSC(=O)c1ccccc1` were, in that order, 60 min, 60 min, 35.1 µM and 44.5 µM.
Regarding `Cc1ccc(C(=O)SNC(=O)Nc2ccccc2)cc1`, the Time in data set [1] amounted to 105 min; in [2] it was 130 min. For the same molecule, the Activity in data set [3] is 16.5 µM; in data set [4] it was 20 µM.
With `CC(=O)NSC(=O)c1ccccc1`, the Time in data set [1] came out at 45 min; in data set [2], 50 min. Besides, the Activity in data set [3] was found to be 46.4 µM; in data set [4], 58.3 µM.
The like results for `Cc1ccc(C(=O)SNC(=O)c2ccccc2)cc1` were, in that order, 60 min, 60 min, 45.4 µM and 39.8 µM.
As for `Cc1ccccc1C(=O)NSC(=O)c1ccccc1`, the Time came to 55 min in data set [1] and 65 min in data set [2]. The Activity worked out at 51.4 µM in [3] and 57.6 µM in data set [4].
The like results for `COc1cccc(C(=O)SNC(=O)c2ccccc2)c1` were, in that order, 55 min, 80 min, 47 µM and 39.5 µM.
As for `NC(=O)c1ccccc1`, in the data set with H9c2 [5], the result was inactive.
The same measure, in the same setting: to `O=C(N[C@@H](CS)C(=O)O)c1ccccc1` belongs “inactive”.
On to `Cc1ccc(NC(=O)NSC(=O)c2ccccc2)cc1`, for which the Time in [1] is listed as 90 min; in data set [2] it was 130 min. The Activity in [3] was determined as 21.8 µM; in [4] it was 27.4 µM.
For the molecule `N[C@@H](CS)C(=O)O`, in the data set with H9c2 [6], the result was inactive.
Take `Cc1cccc(C(=O)SNC(=O)c2ccccc2)c1`: the Time in [1] is on record as 55 min; in [2] it was 65 min. Also, the Activity in [3] was 49.3 µM; in data set [4], 39.3 µM.
Regarding `COc1ccc(C(=O)SNC(=O)c2ccccc2)cc1`, the Time is listed as 60 min in [1] and 65 min in data set [2]. In addition, the Activity in data set [3] was 41.8 µM; in [4], 46.8 µM; in the data set with H9c2 [7] it was “Non-toxic”; in the data set with H9c2 [8], “Toxic”; with H9c2 [9], “Non-toxic”. Besides, the result with H9c2 [10] and in the data set with H9c2 [11] was Active.
With `O=C(NSC(=O)c1ccc(Cl)cc1)Nc1ccccc1`, the values for the Time in data set [1] and in data set [2] were 95 min and 120 min, respectively. Also, the Activity in [3] was found to be 18.2 µM; in data set [4], 24.9 µM.
The like results for `CC(C)C(=O)SNC(=O)c1ccccc1` were, in that order, 65 min, 70 min, 40.7 µM and 58.4 µM.
On the same counts, the results for `COC(=O)c1ccc(C(=O)SNC(=O)c2ccccc2)cc1` are 50 min, 55 min, 38.8 µM and 36 µM.
The like results for `O=C(NSC(=O)c1ccc(C(F)(F)F)cc1)c1ccccc1` were, in that order, 45 min, 60 min, 48.3 µM and 28.1 µM.
With `O=C(Cc1ccccc1)SNC(=O)c1ccccc1`, the values for the Time in [1] and in data set [2] were 50 min and 60 min, respectively. For the same molecule, the Activity worked out at 33.4 µM in [3] and 47.5 µM in [4].
The like results for `Cc1ccccc1C(=O)SNC(=O)c1ccccc1` were, in that order, 60 min, 70 min, 29.4 µM and 19.8 µM.
On the same counts, the results for `O=C(NSC(=O)C1CCCC1)c1ccccc1` are 60 min, 65 min, 40.9 µM and 49.9 µM.
Regarding `CC(C(=O)SNC(=O)c1ccccc1)c1ccccc1` (configuration not stated), the figures for the Time in [1] and in data set [2] were 60 min and 70 min, respectively. The Activity in data set [3] came out at 48.2 µM; in data set [4] it was 55.6 µM.
On the same counts, the results for `O=C(NSC(=O)c1cccc(Cl)c1)c1ccccc1` are 50 min, 60 min, 49.4 µM and 31.3 µM.
The like results for `CC(C)(C)C(=O)SNC(=O)c1ccccc1` were, in that order, 80 min, 90 min, 37.5 µM and 48.1 µM.
The like results for `CCCC(=O)NSC(=O)c1ccccc1` were, in that order, 60 min, 60 min, 45.9 µM and 58.3 µM.
In the case of `CC(=O)SNC(=O)c1ccccc1`, the Time is recorded as 60 min in [1] and 70 min in data set [2]. Moreover, the values for the Activity in data set [3] and in [4] were 48.4 µM and 63.1 µM, respectively.
The like results for `O=C(NSC(=O)C1CCCCC1)c1ccccc1` were, in that order, 65 min, 80 min, 48.1 µM and 68.2 µM.
On to `O=C(NSC(=O)c1ccc(F)cc1)Nc1ccccc1`, for which the Time is listed as 75 min in [1] and 90 min in data set [2]. For the same molecule, the values for the Activity in [3] and in data set [4] were 18.8 µM and 18.5 µM, respectively.
On the same counts, the results for `O=C(NSC(=O)c1ccccc1)c1cccc(Cl)c1` are 60 min, 70 min, 25.2 µM and 29.9 µM.
The like results for `COc1ccccc1C(=O)SNC(=O)c1ccccc1` were, in that order, 60 min, 80 min, 29 µM and 34 µM.
